Only some compounds are listed: those with a hit (about 2.1% of all), similar ones and a draw of the others.
APJ agonist: agonists of human APJ apelin receptor | P35414 | CHO-K1 APJ PathHunter beta-arrestin, luminescence; 0% DMSO wells, 100% apelin | activation, % at 20 µM | hit rate 0.11% among 330,000 | AID 2520;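 active = activation more than six SD over the plate average, tested at 20 µM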;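 note: 0% = DMSO alone and 100% = apelin-13 at 10 nM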
Target sequence (P35414 whole entry, looked up): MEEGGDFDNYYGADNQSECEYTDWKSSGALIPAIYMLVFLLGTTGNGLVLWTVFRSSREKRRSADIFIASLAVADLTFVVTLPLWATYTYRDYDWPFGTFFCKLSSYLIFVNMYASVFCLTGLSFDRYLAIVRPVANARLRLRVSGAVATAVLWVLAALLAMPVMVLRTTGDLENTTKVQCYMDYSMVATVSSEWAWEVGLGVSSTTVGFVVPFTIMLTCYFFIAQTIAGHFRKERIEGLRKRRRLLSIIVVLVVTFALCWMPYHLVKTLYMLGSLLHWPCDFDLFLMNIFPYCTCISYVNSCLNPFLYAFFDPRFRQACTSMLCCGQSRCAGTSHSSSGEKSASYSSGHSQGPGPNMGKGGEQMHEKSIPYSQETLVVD
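Assay system: engineered CHO-K1 APJ arrestin reporter cells; Amount: 1000 CHO-K1 reporter cells seeded per well; Dosing: one dose, 20 µM compound, 1% DMSO; Times: compound stimulation 90 min at 25 °C, detection 60 min; Measured by: luminescent beta-gal fragment complementation, chemiluminescent substrate; Read-out: APJ–arrestin association signal; Controls: DMSO vs Apelin-13 10 nM.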
CXCR6 inh: blocks human CXCR6 beta-arrestin recruitment | O00574 | CHO-K1 PathHunter CXCR6 beta-arrestin, luminescence | inhibition, % at 20 µM | hit rate 0.36% among 360,000 | AID 602244; in the data active = inhibition above about 34%, passing the limit was not always enough;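 note: antagonist mode with CXCL16 agonist at 10 nM final; 0% = 10 nM CXCL16 with DMSO and 100% = unstimulated wells without agonist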
APJ antagonist: blocks the human apelin receptor APJ; P35414; CHO-K1 APJ beta-arrestin complementation, luminescence; inhibition, % at 20 µM; hit rate 0.32% among 330,000;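 active = inhibition above about 40% at 20 µM, limit read from the data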;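 note: cells challenged with 10 nM apelin-13 agonist together with compound; plate controls were apelin-13 plus DMSO wells for no effect and DMSO wells lacking apelin-13 for full effect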
CCR6 antagonist: antagonists of human CCR6 receptor; inhibition, % at 20 µM; hit rate 0.49% among 340,000; CHO-K1 CCR6 PathHunter beta-arrestin, luminescence, CCL20-stimulated; AID 493098;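 active = compounds whose inhibition of the agonist-driven luminescence signal at 20 µM reaches about 50%, limit read from the data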;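 note: cells stimulated with CCL20 at 14 nM final; plate controls were DMSO with CCL20 for no effect and DMSO without agonist for full effect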
m5-HT2A agonist: activates the mouse 5-HT2A serotonin receptor | activation, % at 7.6 µM | CHO-K1 mHTR2A beta-arrestin complementation, luminescence; percent of 30 µM serotonin response | hit rate 0.66% among 360,000;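 active = activation above a run cutoff, the mean activation of all tested compounds plus 3 SD, cut at about 14% in these data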;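 note: 0% = plate median of compound wells and 100% = 30 µM serotonin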
EBI2 block: EBI2 (human) antagonism; P32249; EBI2 beta-arrestin recruitment, luminescence, 7a,25-OHC stimulated; inhibition, % at 5 µM; hit rate 0.81% among 360,000; AID 651636; in the data active = inhibition above about 38%;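 note: enzyme fragment complementation signal reports receptor beta-arrestin coupling in cells; 0% = agonist plus DMSO wells and 100% = wells without agonist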
EBI2 antag conf: confirmation of human EBI2 receptor antagonists. EBI2 beta-arrestin luminescence, 7a,25-OHC antagonism. hit rate 29% among 2,400. AID 651997. inhibition, % at 5 µM. shares compounds with EBI2 block;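 active = inhibition of at least 50%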
EBI2 ag: activates EBI2, counter-screen for EBI2 antagonists | shares compounds with EBI2 block | EBI2-expressing cells, agonist mode, luminescence, 60 min; 0% vehicle, 100% 7α,25-dihydroxycholesterol control | activation, % at 5 µM | 2,400 tested, under 10 active;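 active = activation of at least 50%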
bGal counter: beta-galactosidase inhibition counter-screen; shares compounds with EBI2 block; purified beta-galactosidase, luminescent Galacton Star, 15 min; inhibition, % at 5 µM; hit rate 1% among 2,400; AID 652176;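 active = replicate-average signal at least 3 plate SD below neutral wells, shown as high inhibition, flagging enzyme-inhibiting false positives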;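 note: 0% = DMSO wells with enzyme and 100% = wells lacking enzyme; higher means stronger loss of beta-gal luminescence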
* marks the source's active call; other numbers are inactive results; . = no result given.

SMILES	APJ agonist	CXCR6 inh	APJ antagonist	CCR6 antagonist	m5-HT2A agonist	EBI2 block	EBI2 antag conf	EBI2 ag	bGal counter
COc1ccc(C(NC(=O)C2CCN(CCOc3ccc(Cl)cc3)CC2)c2cccs2)cc1 (stereo unspecified)	.	4	.	.	2	46*	32	1	9
Cc1cc(C)n(C(=O)CNC(=O)/C=C/c2ccccc2)n1	-3	11	15	0	-1	3	.	.	.
CNC(=S)N1N=C(c2ccc(OC)cc2)CC1c1ccc(N(C)C)cc1 (stereo unspecified)	-5	4	3	21	-9	87*	81*	2	2
Cc1ccc(C(=O)CCC(=O)N2CCN(C/C=C/c3ccccc3)CC2)cc1	.	-4	.	.	-4	11	.	.	.
COC(=O)c1cc(=O)n(Cc2ccc3c(c2)OCO3)c(=Nc2ccccc2)s1	-7	9	19	3	-2	53*	58*	-1	-15
CN(Cc1ccc(Cl)c(Cl)c1)C(=O)c1cccc(S(=O)(=O)N2CCN(Cc3ccccc3)CC2)c1	-4	-3	15	2	-1	58*	28	1	6
CC(C)C[C@H]1CNC(=S)N1C[C@H]1CCCN1C[C@H](CC(C)C)N1C[C@H](Cc2ccc(O)cc2)N(CC2CCCCC2)C1=S	.	11	.	.	1	61*	8	-1	-7
COc1cc2nc(CN3CCN(S(=O)(=O)c4ccccc4)CC3)[nH]c(=O)c2cc1OC	-1	-17	11	3	3	47*	23	-1	-9
Cc1ccc(C(=O)COC(=O)c2ccc3c(c2)C(=O)N(c2cccc4ncccc24)C3=O)cc1C	2	4	0	11	-1	48*	1	-2	-9
CC(=O)Nc1cc(-c2ccc(N(C)C)cc2)cn2c(-c3ccc(F)cc3)cnc12	.	-4	.	.	-8	54*	54*	0	5
O=C(CNC(=S)NC(=O)c1ccc(F)cc1)c1ccccc1	-1	9	11	3	0	-4	.	.	.
Cc1cccc(Oc2ncc(-c3ccc(Cl)cc3)cn2)c1	-4	0	6	1	0	44*	30	1	0
COc1cccc(CN2CCN(C(=O)c3cccs3)CC2)c1OC	0	1	-5	-11	7	-6	.	.	.
COc1ccc(CCNC(=O)C23CN(Cc4ccccc4)CC2C(c2cccc([N+](=O)[O-])c2)=NO3)cc1 (stereo unspecified)	2	2	-2	3	-5	52*	45	1	-2
CCOc1cccc(NC(=O)c2ccc(S(=O)(=O)N(C)C)cc2)c1	-1	-5	2	12	0	46*	33	-1	-11
Cc1cccc(NC(=O)C2CCN(C(=O)c3ccc(Cl)cc3)CC2)n1	-3	16	17	15	2	46*	29	-1	6
Cc1ccc(S(=O)(=O)N(C)CC(=O)OCC(=O)NCCN2C(=O)CSC2=O)cc1	1	2	3	3	0	-8	.	.	.
O=C(Nc1ccccc1Cl)Nc1ccnn1C1CCN(C(=O)CCN2CCCO2)CC1	5	-2	19	-1	2	-14	.	.	.
CC1CCCCN1CCCNC(=O)C1CCCN(c2ncnc3c2nc2n3CCCCC2)C1 (stereo unspecified)	-5	3	1	7	-1	1	.	.	.
COc1cc(/C=C2\S/C(=N/S(=O)(=O)Cc3ccccc3)NC2=O)c([N+](=O)[O-])cc1OC	-3	-3	-20	0	-5	1	.	.	.
COc1ccc(C(=O)OCc2ccccc2C#N)cc1S(=O)(=O)N1CCOCC1	.	-6	.	.	-3	-2	.	.	.
O=C(/C=C/c1ccc(Br)cc1)c1ccc(NC(=O)c2ccco2)cc1	-1	2	5	0	-4	43*	9	-1	-8
O=C(c1ccc(Cl)c(Cl)c1)N1CCC(O)(CN2CCOCC2)CC1	-3	-4	-23	-2	1	27	.	.	.
c1ccc(-c2ccc(C3CCCN3)cc2)cc1 (stereo unspecified)	-6	-8	8	6	-6	-14	.	.	.
COc1ccc(-c2cc(N3C(=O)Nc4ccccc4N3O)n[nH]2)c(OC)c1	-2	-9	9	3	-3	1	.	.	.
SMILES	APJ agonist	CXCR6 inh	APJ antagonist	CCR6 antagonist	m5-HT2A agonist	EBI2 block	EBI2 antag conf	EBI2 ag	bGal counter
S=C(NCC1CCCO1)NC1CC1 (stereo unspecified)	-1	8	-12	2	1	-1	.	.	.
O=C(CN1CCN(c2ccc(Cl)cc2[N+](=O)[O-])CC1)N1CCOCC1	3	-7	-2	-8	-1	7	.	.	.
Cc1ccc(-n2c(Cc3cccn3C)nnc2SCC(=O)Nc2ccc3c(c2)OCO3)cc1	0	-10	-13	-4	-1	24	.	.	.
COc1ccccc1CNC(=O)CSc1ccc(Br)cc1	0	-9	2	4	-2	45*	24	1	5
Cc1ccc(C(=O)N2CCN(c3ccc([N+](=O)[O-])c(NCc4ccco4)c3)CC2)cc1	-4	8	-8	15	-1	42*	13	-1	-6
COc1ccc(CCC(=O)N2CCN(S(=O)(=O)c3ccc(OC)c([N+](=O)[O-])c3)CC2)cc1	.	-5	.	.	2	54*	44	1	-1
Cc1cc(C)c2nc(NNC(=O)c3ccc(S(=O)(=O)N4CCCC(C)C4)cc3)sc2c1 (stereo unspecified)	-1	4	12	7	13	0	.	.	.
CCc1ccc(/C=C/C(=O)c2ccc(N3CCOCC3)cc2)cc1	-1	-3	15	14	-4	83*	53*	0	3
COc1ccc(N2CCN(C(=O)c3cc4c(s3)-c3ccccc3OC4)CC2)cc1	-3	-10	7	13	1	80*	67*	0	-8
O=C(c1ccc2c(c1)OCO2)N1CCN(S(=O)(=O)c2ccccc2)CC1	-2	-15	-39	-2	6	3	.	.	.
CNC(=O)/C(C#N)=C/c1ccc(-c2nc3ccccc3s2)o1	0	1	5	5	-3	53*	30	-1	-11
CN=C(c1ccco1)n1c(=S)nc(-c2ccco2)n(C)c1=S	-1	5	19	10	2	0	.	.	.

Assay outcomes from PubChem.
